Results reported in ChEMBL document CHEMBL4715702, “Overcoming multidrug resistance by targeting mitochondria with NO-donating doxorubicins” (Bioorg Med Chem, 2016).
The source made the active and inactive calls. No cut-off for these calls is given here.

Experiments:
[1] = Prodrug release in doxorubicin-resistant human HT-29 cells assessed as increase in NO level by measuring induction of P-glycoprotein nitration in plasma membrane at 5 uM incubated for 24 hrs by western blot analysis; format: cell membranes, Cell membrane; settings: ht-29, 24 h
How it was run: (§1)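 Cells 24 h with 5 µmol/L compound. Plasma-membrane proteins isolated by surface biotinylation, 50 µg run on SDS-PAGE, probed for Pgp with pancadherin loading control; nitration detected by Western blot, peroxidase secondary and chemiluminescence. Representative of three experiments.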

[2] = Prodrug release in human HT-29 cells assessed as increase in NO level by measuring induction of P-glycoprotein nitration in plasma membrane at 5 uM incubated for 24 hrs by western blot analysis; format: cell membranes, Cell membrane; settings: ht-29, 24 h; how it was run: as §1
[3] = Prodrug release in human HT-29 cells assessed as increase in NO level by measuring nitrite release at 5 uM incubated for 24 hrs by spectrophotometric analysis; format: ADME, cell-based; settings: ht-29, 24 h
How it was run: (§2)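 After 24 h culture with 5 µmol/L compound, medium mixed 1:1 with Griess reagent, 10 min 37°C in dark, absorbance 540 nm. Cell-free blank subtracted; nitrite expressed as nmol/mg cell protein. HT29/dx maintained in 200 nmol/L DOXO. Triplicate, mean ± SD (n = 3).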

[4] = Prodrug release in doxorubicin-resistant human HT-29 cells assessed as increase in NO level by measuring nitrite release at 5 uM incubated for 24 hrs by spectrophotometric analysis; format: ADME, cell-based; settings: ht-29, 24 h; how it was run: as §2
[5] = Prodrug release in human HT-29 cells assessed as increase in NO level by measuring plasma membrane associated MRP1/BCRP nitration mediated drug uptake at 5 uM incubated for 24 hrs by spectrofluorometric analysis; format: ADME, cell membranes; settings: ht-29, 24 h
How it was run: (§3)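 Cells 24 h with 5 µmol/L compound; DOXO in whole-cell lysates measured fluorimetrically (ex 475/em 553 nm), cell-free blank subtracted, converted to nmol DOXO/mg protein by calibration curve. Triplicate, mean ± SD.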

[6] = Prodrug release in doxorubicin-resistant human HT-29 cells assessed as increase in NO level by measuring plasma membrane associated MRP1/BCRP nitration mediated drug uptake at 5 uM incubated for 24 hrs by spectrofluorometric analysis; format: ADME, cell membranes; settings: ht-29, 24 h; how it was run: as §3
HT-29 [7] = test: Cytotoxicity against doxorubicin-resistant human HT-29 cells assessed as LDH release at 5 uM incubated for 24 hrs; format: functional, cell-based
How it was run: (§4)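 Extracellular medium spun 12,000 × g 5 min; cells detached, sonicated in 82.3 mmol/L triethanolamine phosphate-HCl pH 7.6. LDH activity read in medium and lysate at 340 nm over 6 min, as µmol NADH oxidized/min/dish; extracellular LDH given as % of total dish activity. Compounds from DMSO stock, 5 µM final, 1% DMSO; controls 1% DMSO. Triplicate, mean ± SD.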

HT-29 [8] = test: Cytotoxicity against human HT-29 cells assessed as LDH release at 5 uM incubated for 24 hrs; format: functional, cell-based; how it was run: as §4
[9] = Stability of the compound assessed as human serum esterase-mediated compound hydrolysis by measuring half life at 100 uM by RP-HPLC analysis; format: ADME, cell-free
How it was run: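 Compound from 10 mM DMSO stock added to human male AB serum preheated to 37 °C, 100 µM final, incubated at 37 ± 0.5 °C. Aliquots deproteinized with acetonitrile/0.1% HCOOH, centrifuged, filtered. Parent and degradation products quantified by RP-HPLC (234 and 480 nm) against 1–100 µM calibration. At least triplicate.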

HT-29 [10] = test: Induction of apoptosis in doxorubicin-resistant human HT29 cells assessed as activation of caspase 3 using DEVD-AMC substrate at 5 uM incubated for 24 hrs by fluorescence based assay; format: functional, cell-based
How it was run: (§5)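 Cells 24 h in 5 µmol/L compound or fresh medium, lysed in HEPES/KOH buffer pH 7.5. 20 µg lysate incubated 1 h at 37°C with 20 µmol/L LEHD-AMC (caspase 9) or DEVD-AMC (caspase 3) in HEPES/CHAPS/sucrose/DTT buffer pH 7.5. Stopped with ice-cold 0.1% TCA; AMC fluorescence ex 380/em 460 nm, converted to nmol AMC/µg protein via AMC standards. Triplicate.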

HT-29 [11] = test: Induction of apoptosis in human HT29 cells assessed as activation of caspase 3 using DEVD-AMC substrate at 5 uM incubated for 24 hrs by fluorescence based assay; format: functional, cell-based; how it was run: as §5
HT-29 [12] = test: Induction of apoptosis in doxorubicin-resistant human HT29 cells assessed as activation of caspase 9 using LEHD-AMC substrate at 5 uM incubated for 24 hrs by fluorescence based assay; format: functional, cell-based; how it was run: as §5
HT-29 [13] = test: Induction of apoptosis in human HT29 cells assessed as activation of caspase 9 using LEHD-AMC substrate at 5 uM incubated for 24 hrs by fluorescence based assay; format: functional, cell-based; how it was run: as §5
H9c2 = test: Cardiotoxicity against rat H9c2 cells assessed as LDH release at 5 uM incubated for 24 hrs; format: toxicity, cell-based; settings: h9c2, 24 h; how it was run: as §4
HT-29 [14] = test: Upregulation of iNOS protein expression in human HT-29 cells; format: functional, cell-based
How it was run: (§6)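 HT29 and HT29/dx cells incubated 24 h with compound or fresh medium; lysed in MLB buffer pH 7.5, sonicated, centrifuged 13,000 x g 10 min 4°C; iNOS detected in whole-cell lysate by Western blotting.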

HT-29 [15] = test: Upregulation of iNOS protein expression in doxorubicin-resistant human HT-29 cells; format: functional, cell-based; how it was run: as §6
[16] = Prodrug release in human HT-29 cells assessed as increase in NO level by measuring mitochondria associated MRP1/BCRP/P-gp nitration mediated drug uptake at 5 uM incubated for 24 hrs by spectrofluorometric analysis; format: ADME; settings: ht-29, 24 h
How it was run: (§7)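 Cells 24 h with 5 µmol/L compound; mitochondrial fractions isolated (porin check by immunoblot), DOXO measured fluorimetrically (ex 475/em 553 nm) with blank subtraction and calibration curve; expressed as nmol DOXO/mg mitochondrial protein. Triplicate, mean ± SD.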

[17] = Prodrug release in doxorubicin-resistant human HT-29 cells assessed as increase in NO level by measuring mitochondria associated MRP1/BCRP/P-gp nitration mediated drug uptake at 5 uM incubated for 24 hrs by spectrofluorometric analysis; format: ADME; settings: ht-29, 24 h; how it was run: as §7
[18] = Prodrug release in human HT-29 cells assessed as increase in NO level by measuring induction of P-glycoprotein nitration in mitochondria at 5 uM incubated for 24 hrs by western blot analysis; settings: ht-29, 24 h
How it was run: (§8)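 Cells 24 h with 5 µmol/L compound. Mitochondrial extracts, 10 µg protein, run on SDS-PAGE and probed for Pgp, porin as loading control; nitration detected by Western blot with peroxidase secondary and chemiluminescence. Representative of three experiments.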

[19] = Prodrug release in doxrubicin-resistant human HT-29 cells assessed as increase in NO level by measuring induction of P-glycoprotein nitration in mitochondria at 5 uM incubated for 24 hrs by western blot analysis; settings: ht-29, 24 h; how it was run: as §8

SMILES: COc1cccc2c1C(=O)c1c(O)c3c(c(O)c1C2=O)C[C@@](O)(C(=O)COC(=O)C(C)(C)CO[N+](=O)[O-])C[C@@H]3O[C@H]1C[C@H](N)[C@H](O)[C@H](C)O1.Cl
- Activity [1]: Not Active
- Activity [2]: Not Active
- Drug metabolism [3]: Metabolite_Detected
- Drug metabolism [4]: Metabolite_Detected
- Drug uptake [5]: Active
- Drug uptake [6]: Active
- Activity (HT-29 [7]): Active
- Activity (HT-29 [8]): Active
- half-life at 100 µM [9]: 21.7 h
- Activity (HT-29 [10]): Active
- Activity (HT-29 [11]): Active
- Activity (HT-29 [12]): Active
- Activity (HT-29 [13]): Active
- Activity (H9c2): Non-Toxic
- Activity (HT-29 [14]): Active
- Activity (HT-29 [15]): Active
- Drug uptake [16]: Active
- Drug uptake [17]: Active
- Activity [18]: Active
- Activity [19]: Active
